The EternaBench riboswitch data

Tested on: MS2 coat protein
Assay: apparent Kd, MS2 coat protein; higher = weaker binding; RNA-MaP array; FMN 200 µM where present
Summary of the method: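 Green signal from SNAP-549-labelled MS2 coat protein was normalised to red-channel RNA signal and to the median Fmax of control clusters. The protein was titrated from 0.7 or 1.5 nM, doubling to 3 µM, without and then with constant ligand, over designs transcribed by stalled E. coli RNA polymerase on Illumina sequencing-chip clusters, in 100 mM Tris-HCl pH 7.5, 80 mM KCl, 4 mM MgCl2, BSA, DTT, yeast tRNA and Tween-20. The apparent Kd is the median of filtered per-cluster binding-curve fits.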

[1] = designed as: OFF switch for flavin mononucleotide, no ligand
[2] = ligand present: flavin mononucleotide, designed as: OFF switch for flavin mononucleotide
[3] = designed as: ON switch for flavin mononucleotide, no ligand
[4] = ligand present: flavin mononucleotide, designed as: ON switch for flavin mononucleotide

| Sequence | apparent Kd [1] [nM] | apparent Kd [2] [nM] | apparent Kd [3] [nM] | apparent Kd [4] [nM] |
| --- | --- | --- | --- | --- |
| GUACGUGGACAGAAGGUGACAUGAGGAUCACCCAUGUUAGUUGAGGUACCAGCGAUCCGCGUGAUUGAGGAUAUGUCUGCGGGC | 16.1 | 42.4 | – | – |
| AUAUGAAAGAUAGGAUAUACUGAGGUUGAAUGGGUAGAAGGAUCGAUAGUGGAGAAUACAUGAGGAUCACCCAUGUUGUGGAUU | – | – | 828 | 353 |
| AGUACAUCAGGAUAUACAUGGAAGAUCAUUAUGACCCAUCUACAUGAGGAUCACCCAUGUAGAAGGGAUGUACA | 24.6 | 16.9 | – | – |
| CAGCGAUAGCUGAACAAUCUAUCUGAGGAUAUUCAUGAUAAACAUGAGGAUCACCCAUGUAAUUGGGAGAAGGCAGAUAGAUUG | – | – | 441 | 19.3 |
| UACAUCACGUAAGGAUAUACACGGGUUUCAAGAGUAGAAGGUACAAACAUGAGGAUCACCCAUGUAGACAUGGUUAAUAUUGUA | – | – | 54.3 | 40.6 |
| AUCAGCUCGUCAGGAUAUACGUCACUGCGUCAGCAGUGUGGUAAGAUCACAUGAGGAUCACCCAUGUAGAAGGGACGAGCUGCU | 14 | 264 | – | – |
| AUAAUUUUAUAUAUCAUUUUAAUCAGAAGGCAUAACAUGAGGAUCACCCAUGUAUAUUAUAGUUAUGAGGAUAUGAUUUGGUUA | 11.6 | 10.9 | – | – |
| GGUGCAUAUGAGAAGGCGAUCAUGAAACAUGAUCGAGGAUAUCAUGUAAACAUGAGGAUCACCCAUGUAUGGGAAUAUUGCACC | – | – | 176 | 12.6 |
| AGAACAUGAGGAUCACCCAUGUAAAGAUCGGUCAAUAAGGGUGAGGAUAUGCUUAAAAUAAGGUAGCAGAAGGUACUUGGUGCA | – | – | 91.2 | 245 |
| CAUGUACGUGAGGAUAUGGUGGCGACGAGCCGGCUAGAAGGCACAACAUGAGGAUCACCCAUGUCUUGGAUCUA | 114 | 374 | – | – |
| UAAAUACAUGAGGAUCACCCAUGUCAGGAUAUAUUACGCCCGCCAAGCGAGCGCGUCUAUAGAAGGGACGGUGA | 33.3 | 33.2 | – | – |
| AACUGACAUGAGGAUCACCCAUGUCAGGAUAUGCUUCAUAAAAUAAAAAUAAAAUGAUGCAGAAGGGACAUGGA | 27.1 | 39.6 | – | – |
| CGCGAUAGCAUAGGAUAUUGAUACAUGAGGAUCACCCAUGUCAACCAUGAAGCUCGAAUUGUUGACAAGAAGGAUGAGGUCGCG | – | – | 81.3 | 55.3 |
| ACAAGAUCAGGAUAUACAUGAGGAUCACCCAUGUGUAUCAAAAGGGAACUUUCUUAAUGUAGAAGGGAUCUUGU | 14.7 | 22.3 | – | – |
| GCGUCAGAAUUAAUUGUGACAGACAGAAGGCAAUAGUUCAUGUCAGACAUGAGGAUCACCCAUGUUGAGGAUAUGUAUUUACAC | 6.05 | 6.29 | – | – |
| UCGCUGCGAGGAUAUACGUUUGCGCGCUUUCGUUUGCGCGUACAUGAGGAUCACCCAUGUAGAAGGCGCGCUGC | 15.5 | 15.5 | – | – |
| UUUUUCUGCUGAGGAUAUUGCUCGUGCGUACAUGAGGAUCACCCAUGUGUCUUGAUCCUCUUCUGCAAGAAGGCAGCUCUCUCU | 403 | 155 | – | – |
| GGUACCAUCACAGGAUAUGCUUUCCUUUGGGAAGCAGAAGGGUGUAACAUGAGGAUCACCCAUGUGGUGCCAGGGCGCGAGCCC | – | – | 182 | 16.8 |
| AUUUUUUGUCAUGUACAUGAUGAACAUGAGGAUCACCCAUGUAGAAGGAAUUUUUUUAAGUUUAGUUAGGAUAUACAUAUAUUU | 16.6 | 10.8 | – | – |
| UUGUAAACUAUCCGUACAUGAGGAUCACCCAUGUGCAAGAGCAGAAGGACGUGGCACUCGAGUACGUAGGAUAUGCAUGGAUGG | – | – | 27.1 | 9.59 |
| UUACAGCAAGGAUAUACGGGCUGUGCUUUUCAUUUCUUACAACAUGAGGAUCACCCAUGUAGAAGGUGCAACAU | 32.6 | 73.7 | – | – |
| UCCCAGUAAGGAUAUCAGGCAAGUCUCCGGGAGCUUAGUCGUGAGAAGGUACAUGAGGAUCACCCAUGUGAUUG | 58 | 211 | – | – |
| AAGCCCUGAGGAUAUCCCAACUCGCACAUGAGGAUCACCCAUGUCCUUCUCUGGGCUUCGGGAGAAGGCAGGUCUC | 90.3 | 305 | – | – |
| UUACCUUAUGAGAAGGCGAUCAUGAAACAUGAUCGAGGAUAUCAUGUAAACAUGAGGAUCACCCAUGUAUGGGUAUUAUGGUAU | – | – | 96 | 23.9 |
| AGAAACUACGAGAAGGACAUGUGAAAAGCCGCAAACAUGAGGAUCACCCAUGUAGGAUAUCGUAGUUUCAGGAUCGUGAGAUCA | 54.6 | 442 | – | – |
| CCUGCACAUGAGGAUCACCCAUGUCAGGAUAUCUCGCCGUGAAGAGCAACACGGUAUUAGAGAAGGGACACGGG | 25.1 | 23.3 | – | – |
| UAUAUUUAUGUAGGAUAUGGUAUACAAAGUAUACCAGAAGGACAUGAGGAUCACCCAUGUAUGAAAUUCCAUAAUUGCCGUGUA | 16.1 | 16.4 | – | – |
| GACAUUGGCAAGAAGGCAAACAUGAGGAUCACCCAUGUUCUGUAUGUAUAUUGAGGAUAUUGCCAAUGUAUGUGGAUCACCCAA | 9.44 | 8.28 | – | – |

| Sequence | apparent Kd [1] [nM] | apparent Kd [2] [nM] | apparent Kd [3] [nM] | apparent Kd [4] [nM] |
| --- | --- | --- | --- | --- |
| GUGGUCAGACAUGAGGAUCACCCAUGUGGAAUAAAUAAGGGACAGGAUAUUUAAUAUAGGAUAUAGAAGAAGGGUUGGUUGGUG | – | – | 106 | 138 |
| UACUCAUGUGAGAAGGGACGUAUCUCCAUGAGGGUAGGGCUAUUAGAGAAGUCAGGAUAUCACAUGAGGAUCACCCAUGUGACG | 6.92 | 7.02 | – | – |
| GGACGUCACAUAUACAUGAGGAUCACCCAUGUCAAAAGACAUGAGGAUAUGGAUCCUAAUUGGAUCCAGAAGGCAUGGACGUCC | – | – | 832 | 51.9 |
| CCCACGCAUGAGAAGGGACAGGCGUGCAAUUCGACAUGAGGAUCACCCAUGUCAGGAUAUCAGUUAAGGUGGGCAGAACCAAUG | 16.9 | 76.7 | – | – |
| GCCCUCGCUGAGGAUAUUAUCUGGUUCGAUUGAUAAGAAGGCAGUACAUGAGGAUCACCCAUGUGGUUCGUUCG | 70.9 | 377 | – | – |
| CGGUGACUGGUGAGGAUAUCGUGUUCGAAAGAACGUGAGAAGGCACAUGAGGAUCACCCAUGUGAUCCUCAUCG | 26.1 | 163 | – | – |
| UGUCAUAUAUAGAAGGGUAGUAGGGUAUUACAUGAGGAUCACCCAUGUAUUAUAGGAUAUGUGUAUAGUUUUUAUUCAAGUAUA | 22.8 | 17 | – | – |
| AAAUAGAUCCGAGGAUAUACAAUCCGGAAACGGUACAUGAGGAUCACCCAUGUAGAAGGCGGAUCUACAGGUACUAAAGUAAAA | 10.8 | 10.8 | – | – |
| AUCAUCUUGUCAGGAUAUGCGUGUCAACGAAAGUAGACAAUCUUAAUAACAUGAGGAUCACCCAUGUAGAAGGGACGAGAUGAU | 19.8 | 21 | – | – |
| GCCGCGUUUCGCGCCUACAUGAGGAUCACCCAUGUUUGUGGGCAGGAUAUCGUCCGCUCUGCGGGCGAGAAGGGCUGUUGUGGU | – | – | 57.7 | 50 |
| AAGCGAGGGACAGGAUAUGCGGCGAAAUUCUCCGCAGAAGGGUCGACAUGAGGAUCACCCAUGUCCUUACGCUCCAAGUAGAGG | – | – | 324 | 467 |
| AUCAGCUCGUCAGGAUAUACGUCACUGCUUCGGCAGUGUAAUAAAAUAACAUGAGGAUCACCCAUGUAGAAGGGACGAGCUGAU | 5.93 | 6.13 | – | – |
| AGUAAACAUGAGGAUCACCCAUGUGGUGGCCCAUGAGGAUAUCCAUGCGCAAUACGCAUAGGAGAAGGCAUAGCCA | – | – | 62 | 123 |
| CUUUUAUUGGUCCAUUUUUUCAACAUGAGGAUCACCCAUGUGCAGGAUAUCGUGAUUAUUAUCAACGAGAAGGGCAGAUUCACG | 29 | 73.6 | – | – |
| ACAGCACGAGGAUAUACAUGAGGAUCACCCAUGUCUGAGGGAAGGCGAACGCCCUUGUGUAGAAGGCGUUGAUC | 91.4 | 112 | – | – |
| GACAUGAGGAUCACCCAUGUCCGGGCCAAAAGAAGAAAUACCAGAAGGACCGGCAGAAAUGAGCGGUAGGAUAUGGGAUUCGUG | – | – | 36.7 | 12.1 |
| CCGACGAAAGUCGAACGAUGUAGCAGAAGGACAUGAGGAUCACCCAUGUCAGCUGUAACAGCCAUGUAGGAUAUGCUACAUCGU | 4.28 | 5.85 | – | – |
| GAUUCACAUGAGGAUCACCCAUGUGAGGAUAUAGUGCAAGAGGUGGAUGCCCACCUCCCUAGAAGGCACACGGG | 28.6 | 24 | – | – |
| GUAGCAUAUGAUUUACAUGAGGAUCACCCAUGUAUCUUGGGUAAGGAUAUUGAUGUUAUGUUAAUCAAGAAGGUACUAUGCUAC | – | – | 50.5 | 8.66 |
| UGGUACAUCAUAGGAUAUCGUGUGUAAACAUGAGGAUCACCCAUGUCAUACGAGAGUAUGUCGAUCGAGAAGGAUGAUGUACCU | – | – | 31.2 | 17.2 |
| AUUUGAAUCGUAGGAUAUCGCUUAAAUUUACCACGAGAAGGACGAACAUGAGGAUCACCCAUGUAUCAUGGUGUAGAUAAUUUG | 68.2 | 249 | – | – |
| GUCGUGUGAGGAUAUGGAUCGACGCAGUGACAGUCAGCGACCUAGAAGGCACAUGAGGAUCACCCAUGUAUGUG | 54.6 | 97.5 | – | – |
| AAAUUUAACGAAGGAUAUGCUUACAUGAGGAUCACCCAUGUGUGCCUUGUGUUGCUGAUUAGGUUGCAGAAGGUCGUAUACAUA | 124 | 684 | – | – |
| UGUCCAUAGCAGAAGGACAUGAAUAAACGUGAAAACAUGAGGAUCACCCAUGUAGGAUAUGCUAUGGACUAAGAGCGAAAGCUC | 34.7 | 494 | – | – |
| GGGUACAUCGGAGGAUAUCAUUUAAAUACAUGAGGAUCACCCAUGUCGAUGGAGACAUCGGAGAUUGAGAAGGCCGAUGUACCG | – | – | 7.9 | 5.57 |
| GACAUGGUCCAGAAGGGCUAUUUAUUUAAGUACGAUUUAGAACAGCAUAGCAGGAUAUGGCUAACAUGAGGAUCACCCAUGUUC | – | – | 19.3 | 11.9 |
| AAGCGAGGGACAGGAUAUGCGGCAAAACUCGCCGCAGAAGGGUCGACAUGAGGAUCACCCAUGUCCUUACGCUCCAAGUAGAGG | – | – | 213 | 359 |
